Measurements from ChEMBL document CHEMBL1138782, “Toward a novel metal-based chemotherapy against tropical diseases. 7. Synthesis and in vitro antimalarial activity of new gold-chloroquine complexes” (J Med Chem, 2004).

Test system: Cell line
Assay: Parasitaemia for Plasmodium falciparum in human erythrocytes after 3 hrs incubation with 100 uM compound
Type: functional
Outline: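 Uninfected RBCs preincubated 3 h at 37 °C with 100 µM compound, washed in RPMI medium, then placed 6 h with RBCs carrying 44–48 h schizonts of synchronized K1 culture (plasmagel and sorbitol synchronization); reinvasion read as resulting parasitemia (%).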

How did the Parasitemia turn out when `CCN(CC)CCCC(C)Nc1ccnc2cc(Cl)ccc12.O=P(O)(O)O.O=P(O)(O)O` (stereo unspecified) [CHLOROQUINE PHOSPHATE] was run?
Its Parasitemia is 5.67%.
